Results from ChEMBL document CHEMBL1629622, “Isolation of VanB-type Enterococcus faecalis strains from nosocomial infections: first report of the isolation and identification of the pheromone-responsive plasmids pMG2200, Encoding VanB-type vancomycin resistance and a Bac41-type bacteriocin, and pMG2201, encoding erythromycin resistance and …” (2009).
Values after ≈ are worked out from the molar mass of the structure shown. Active and inactive are the calls of the source. The rule behind the calls is not given here. Residues, ends and D or L forms follow the SMILES beside them.

Key:
Enterococcus faecalis [1] = test: Induction of aggregation of Enterococcus faecalis JH2SS harboring pMG2201 at 100 ng/ml; assay type: functional, organism-based
Procedure, shortened: (§1)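 Donor E. faecalis JH2SS carrying the plasmid, exposed 2 h to synthetic pheromone (cAD1, cPD1, cCF10, cOB1 or cAM373 at 100 ng/ml) or to FA2-2 culture filtrate. Aggregation (clumping) of cells scored visually afterwards. A short 10-min mating with FA2-2 followed induction.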

Enterococcus faecalis [2] = test: Induction of aggregation of Enterococcus faecalis JH2SS harboring pMG2200 at 100 ng/ml; assay type: functional, organism-based; procedure, shortened: as §1
Enterococcus faecalis [3] = test: Induction of transfer of plasmid pAM714 in Enterococcus faecalis JH2SS at 100 ng/ml; assay type: functional, organism-based
Procedure, shortened: (§2)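 Donor E. faecalis JH2SS carrying pMG2200 and pAM714 was exposed for 2 h to a synthetic pheromone (cCF10 or cAD1, 100 ng/ml) to induce aggregation-mating. A short 10-min mating with recipient FA2-2 followed. Transfer frequency was scored as transconjugants per donor cell at the end of mating.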

Enterococcus faecalis [4] = test: Induction of transfer of plasmid pMG2200 in Enterococcus faecalis JH2SS at 100 ng/ml; assay type: functional, organism-based; procedure, shortened: as §2
Enterococcus faecalis [5] = test: Antimicrobial activity against Enterococcus faecalis NKH10 harboring pMG2200-like and pMG2201-like plasmids after 24 hrs by agar dilution method; assay type: functional; details: NKH10, 24 h
Procedure, shortened: (§3)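 Agar dilution MICs on clinical E. faecalis isolates. Overnight Mueller-Hinton broth culture diluted 100-fold; ~5 × 10^5 cells inoculated onto Mueller-Hinton medium holding a concentration series of each drug. Incubated at 37°C and read at 24 h. Testing and interpretation follow CLSI (NCCLS) standards, with E. faecium ATCC 9790 as control strain.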

Enterococcus faecalis [6] = test: Antimicrobial activity against Enterococcus faecalis NKH12 harboring pMG2200-like and pMG2201-like plasmids after 24 hrs by agar dilution method; assay type: functional; details: NKH12, 24 h; procedure, shortened: as §3
Enterococcus faecalis [7] = test: Antimicrobial activity against Enterococcus faecalis NKH1 harboring pMG2200-like plasmid after 24 hrs by agar dilution method; assay type: functional; details: NKH1, 24 h; procedure, shortened: as §3
Enterococcus faecalis [8] = test: Antimicrobial activity against Enterococcus faecalis NKH6 harboring pMG2200-like and pMG2201-like plasmids after 24 hrs by agar dilution method; assay type: functional; details: NKH6, 24 h; procedure, shortened: as §3
Enterococcus faecalis [9] = test: Antimicrobial activity against Enterococcus faecalis NKH2 harboring pMG2200-like and pMG2201-like plasmids after 24 hrs by agar dilution method; assay type: functional; details: NKH2, 24 h; procedure, shortened: as §3
Enterococcus faecalis [10] = test: Antimicrobial activity against Enterococcus faecalis NKH4 harboring pMG2200-like and pMG2201-like plasmids after 24 hrs by agar dilution method; assay type: functional; details: NKH4, 24 h; procedure, shortened: as §3
Enterococcus faecalis [11] = test: Antimicrobial activity against Enterococcus faecalis NKH5 harboring pMG2200-like plasmid after 24 hrs by agar dilution method; assay type: functional; details: NKH5, 24 h; procedure, shortened: as §3
Enterococcus faecalis [12] = test: Antimicrobial activity against Enterococcus faecalis NKH3 harboring pMG2200-like and pMG2201-like plasmids after 24 hrs by agar dilution method; assay type: functional; details: NKH3, 24 h; procedure, shortened: as §3
Enterococcus faecalis [13] = test: Antimicrobial activity against Enterococcus faecalis NKH15 harboring pMG2200-like and pMG2201-like plasmids after 24 hrs by agar dilution method; assay type: functional; details: NKH15, 24 h; procedure, shortened: as §3
Enterococcus faecalis [14] = test: Antimicrobial activity against Enterococcus faecalis NKH11 harboring pMG2200-like plasmid after 24 hrs by agar dilution method; assay type: functional; details: NKH11, 24 h; procedure, shortened: as §3
Enterococcus faecalis [15] = test: Antimicrobial activity against Enterococcus faecalis NKH8 harboring pMG2200-like and pMG2201-like plasmids after 24 hrs by agar dilution method; assay type: functional; details: NKH8, 24 h; procedure, shortened: as §3
Enterococcus faecalis [16] = test: Antimicrobial activity against Enterococcus faecalis NKH18 harboring pMG2200-like and pMG2201-like plasmids after 24 hrs by agar dilution method; assay type: functional; details: NKH18, 24 h; procedure, shortened: as §3
Enterococcus faecalis [17] = test: Antimicrobial activity against Enterococcus faecalis NKH17 harboring pMG2200-like plasmid after 24 hrs by agar dilution method; assay type: functional; details: NKH17, 24 h; procedure, shortened: as §3
Enterococcus faecalis [18] = test: Antimicrobial activity against Enterococcus faecalis NKH14 harboring pMG2200-like and pMG2201-like plasmids after 24 hrs by agar dilution method; assay type: functional; details: NKH14, 24 h; procedure, shortened: as §3
Enterococcus faecalis [19] = test: Antimicrobial activity against Enterococcus faecalis NKH13 harboring pMG2200-like and pMG2201-like plasmids after 24 hrs by agar dilution method; assay type: functional; details: NKH13, 24 h; procedure, shortened: as §3
Enterococcus faecalis [20] = test: Antimicrobial activity against Enterococcus faecalis NKH16 harboring pMG2200-like plasmid after 24 hrs by agar dilution method; assay type: functional; details: NKH16, 24 h; procedure, shortened: as §3
Enterococcus faecalis [21] = test: Antimicrobial activity against Enterococcus faecalis NKH9 harboring pMG2200-like and pMG2201-like plasmids after 24 hrs by agar dilution method; assay type: functional; details: NKH9, 24 h; procedure, shortened: as §3
Enterococcus faecalis [22] = test: Antimicrobial activity against Enterococcus faecalis NKH7 harboring pMG2200-like plasmid after 24 hrs by agar dilution method; assay type: functional; details: NKH7, 24 h; procedure, shortened: as §3

Q: For `CC[C@H](C)[C@H](NC(=O)[C@H](C)N)C(=O)N[C@@H](Cc1ccccc1)C(=O)N[C@H](C(=O)N[C@@H](CC(C)C)C(=O)N[C@@H](C)C(=O)N[C@@H](CO)C(=O)O)[C@@H](C)CC` (H-AIFILAS-OH), which Activity (Enterococcus faecalis [1]) is on record?
A: inactive

Q: And the Activity (Enterococcus faecalis [2])?
A: inactive

Q: Which results are given for `CSCC[C@H](NC(=O)[C@@H](NC(=O)[C@H](CC(C)C)NC(=O)[C@@H](N)Cc1ccccc1)C(C)C)C(=O)N[C@@H](Cc1ccccc1)C(=O)N[C@@H](CC(C)C)C(=O)N[C@@H](CO)C(=O)NCC(=O)O` (H-FLVMFLSG-OH)?
A: Activity (Enterococcus faecalis [1]): inactive; Activity (Enterococcus faecalis [2]): inactive

Q: `CC(C)C[C@H](NC(=O)[C@H](CO)NC(=O)[C@H](Cc1ccccc1)NC(=O)[C@@H](N)CC(C)C)C(=O)N[C@H](C(=O)N[C@@H](CC(C)C)C(=O)N[C@@H](C)C(=O)NCC(=O)O)C(C)C` (H-LFSLVLAG-OH) was tested. Which Activity (Enterococcus faecalis [3]) did it give?
A: Active

Q: What about the Activity (Enterococcus faecalis [4]) of the same compound?
A: inactive

Q: And the Activity (Enterococcus faecalis [1])?
A: Active

Q: What about the Activity (Enterococcus faecalis [2]) of the same compound?
A: inactive

Q: `CC(C)C[C@H](NC(=O)[C@@H](NC(=O)[C@@H](NC(=O)[C@@H](N)CC(C)C)C(C)C)[C@@H](C)O)C(=O)N[C@H](C(=O)N[C@@H](Cc1ccccc1)C(=O)N[C@H](C(=O)O)C(C)C)C(C)C` (H-LVTLVFV-OH) was tested. Which Activity (Enterococcus faecalis [3]) did it give?
A: inactive

Q: And the Activity (Enterococcus faecalis [4])?
A: Active

Q: What about the Activity (Enterococcus faecalis [1]) of the same compound?
A: inactive

Q: What about the Activity (Enterococcus faecalis [2]) of the same compound?
A: Active

Q: `CC(C)C[C@H](NC(=O)[C@@H](NC(=O)[C@H](C)NC(=O)[C@@H](N)C(C)C)C(C)C)C(=O)N[C@H](C(=O)N[C@@H](CC(C)C)C(=O)NCC(=O)N[C@@H](C)C(=O)O)C(C)C` (H-VAVLVLGA-OH) was tested. Which Activity (Enterococcus faecalis [1]) did it give?
A: inactive

Q: And the Activity (Enterococcus faecalis [2])?
A: inactive

Q: With `CC1(C)S[C@@H]2[C@H](NC(=O)[C@H](N)c3ccccc3)C(=O)N2[C@H]1C(=O)O` [AMPICILLIN] as the compound, how does the MIC (Enterococcus faecalis [5]) read?
A: 4 µg/mL (≈ 11.4 µM)

Q: And the MIC (Enterococcus faecalis [6])?
A: 4 µg/mL (≈ 11.4 µM)

Q: What about the MIC (Enterococcus faecalis [7]) of the same compound?
A: 4 µg/mL (≈ 11.4 µM)

Q: What about the MIC (Enterococcus faecalis [8]) of the same compound?
A: 4 µg/mL (≈ 11.4 µM)

Q: What about the MIC (Enterococcus faecalis [9]) of the same compound?
A: 4 µg/mL (≈ 11.4 µM)

Q: And the MIC (Enterococcus faecalis [10])?
A: 4 µg/mL (≈ 11.4 µM)

Q: What about the MIC (Enterococcus faecalis [11]) of the same compound?
A: 4 µg/mL (≈ 11.4 µM)

Q: What about the MIC (Enterococcus faecalis [12]) of the same compound?
A: 4 µg/mL (≈ 11.4 µM)

Q: What about the MIC (Enterococcus faecalis [13]) of the same compound?
A: 4 µg/mL (≈ 11.4 µM)

Q: What about the MIC (Enterococcus faecalis [14]) of the same compound?
A: 4 µg/mL (≈ 11.4 µM)

Q: Which MIC (Enterococcus faecalis [5]) does the source give for `O=C(N[C@H](CO)[C@H](O)c1ccc([N+](=O)[O-])cc1)C(Cl)Cl` [CHLORAMPHENICOL] here?
A: 8 µg/mL (≈ 24.8 µM)

Q: What about the MIC (Enterococcus faecalis [6]) of the same compound?
A: 8 µg/mL (≈ 24.8 µM)

Q: And the MIC (Enterococcus faecalis [15])?
A: 8 µg/mL (≈ 24.8 µM)

Q: And the MIC (Enterococcus faecalis [7])?
A: 8 µg/mL (≈ 24.8 µM)

Q: And the MIC (Enterococcus faecalis [16])?
A: 8 µg/mL (≈ 24.8 µM)

Q: What about the MIC (Enterococcus faecalis [17]) of the same compound?
A: 4 µg/mL (≈ 12.4 µM)

Q: And the MIC (Enterococcus faecalis [8])?
A: 8 µg/mL (≈ 24.8 µM)

Q: What about the MIC (Enterococcus faecalis [18]) of the same compound?
A: 8 µg/mL (≈ 24.8 µM)

Q: And the MIC (Enterococcus faecalis [9])?
A: 8 µg/mL (≈ 24.8 µM)

Q: What about the MIC (Enterococcus faecalis [10]) of the same compound?
A: 8 µg/mL (≈ 24.8 µM)

Q: What about the MIC (Enterococcus faecalis [19]) of the same compound?
A: 8 µg/mL (≈ 24.8 µM)

Q: What about the MIC (Enterococcus faecalis [11]) of the same compound?
A: 4 µg/mL (≈ 12.4 µM)

Q: And the MIC (Enterococcus faecalis [20])?
A: 4 µg/mL (≈ 12.4 µM)

Q: And the MIC (Enterococcus faecalis [21])?
A: 8 µg/mL (≈ 24.8 µM)

Q: What about the MIC (Enterococcus faecalis [22]) of the same compound?
A: 4 µg/mL (≈ 12.4 µM)

Q: What about the MIC (Enterococcus faecalis [12]) of the same compound?
A: 8 µg/mL (≈ 24.8 µM)

Q: And the MIC (Enterococcus faecalis [13])?
A: 8 µg/mL (≈ 24.8 µM)

Q: What about the MIC (Enterococcus faecalis [14]) of the same compound?
A: 8 µg/mL (≈ 24.8 µM)
